Screening data as filed in PubChem.
Compounds with a hit are over-represented: about 1.4% of the library has one in this group of screens.
Rev-erbA mod = modulators of human Rev-erb alpha DNA binding; P20393; 370,000 compounds, 0.79% hits; AID 1259318; activity, % at 10 µM; Rev-erbα–FITC-DNA binding, fluorescence polarization, 90 min;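 active means activity above about 14%, limit read from the data; passing the limit was not always enough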;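 further: 0% = DMSO wells with 35 nM protein and 100% = DMSO wells with 750 nM protein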
PG9 Ab binder = small molecules binding HIV-1 gp120 antibody PG9. TR-FRET gp120-PG9 antibody binding. inhibition, % at 6.7 µM. 360,000 compounds, 0.43% hits; in the data active means inhibition above about 8.5%
NR2E3 ag-1 = agonists of human NR2E3 nuclear receptor. Q9Y5X4. CHO-S Gal4-NCOR/VP16-NR2E3 two-hybrid, luciferase. inhibition of corepressor binding, % at 3.98 µM. 360,000 compounds, 0.35% hits. AID 602229;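 active means inhibition above the mean of all tested compounds plus 3 SD, cut at about 70% in these data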;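 further: 0% = DMSO with NR2E3 transfected cells and 100% = cells lacking NR2E3 construct; higher means lower luciferase signal from less NR2E3 corepressor binding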
Target sequence (Q9Y5X4 whole entry, looked up, the tested form may be a part): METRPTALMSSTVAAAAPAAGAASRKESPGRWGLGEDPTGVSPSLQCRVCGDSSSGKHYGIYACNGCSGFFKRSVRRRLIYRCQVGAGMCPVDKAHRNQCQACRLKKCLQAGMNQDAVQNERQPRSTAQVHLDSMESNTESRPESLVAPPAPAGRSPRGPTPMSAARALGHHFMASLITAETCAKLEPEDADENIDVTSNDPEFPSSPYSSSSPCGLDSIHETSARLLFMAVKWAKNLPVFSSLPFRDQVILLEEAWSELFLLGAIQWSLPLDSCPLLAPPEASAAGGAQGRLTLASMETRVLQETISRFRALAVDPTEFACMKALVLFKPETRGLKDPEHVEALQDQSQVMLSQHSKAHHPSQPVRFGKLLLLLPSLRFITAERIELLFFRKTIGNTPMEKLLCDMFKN
NR2E3 ag-2 = activates human photoreceptor nuclear receptor NR2E3 | inhibition of corepressor binding, % at 4.78 µM | GST-NR2E3/biotin-RetCOR TR-FRET, 1536-well | 320,000 compounds, 0.12% hits | AID 2300;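 active means percent inhibition above the cutoff of mean plus 3 SD of all tested compounds, set per screening campaign, cut at about 20% in these data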;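 further: 0% = DMSO wells and 100% = biotin wells as full block of FRET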
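Format: 1536-well format; test system: GST-NR2E3 and biotin-RetCOR proteins; read-out basis: percent inhibition of TR-FRET ratio; timing: 5 h incubation at 4 °C; detection: time-resolved FRET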
NR2E3 ag conf = confirmation of human NR2E3 agonists; inhibition, % at 3.98 µM; AID 624378; 2,300 compounds, 51% hits; CHO-S mammalian two-hybrid NR2E3-NCOR, luciferase luminescence; shares compounds with NR2E3 ag-1;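 active means average inhibition above a cutoff equal to the mean inhibition of all tested compounds plus one SD, cut at about 70% in these data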;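 further: 0% = DMSO in NR2E3 cells and 100% = DMSO in cells lacking NR2E3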
VP16 counter = GAL4-VP16 reporter inhibition in NR2E3 agonist counterscreen; AID 624379; CHO-S GAL4-VP16 luciferase reporter, luminescence; shares compounds with NR2E3 ag-1; inhibition, % at 3.98 µM; 2,300 compounds, 29% hits;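 active means mean inhibition above a cutoff equal to the average over all tested compounds plus one standard deviation, cut at about 70% in these data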;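 further: luciferase from a UAS reporter driven by GAL4-VP16 transactivation; 0% = DMSO with VP16-transfected cells and 100% = DMSO with cells lacking VP16; higher means less reporter light so more repression of VP16 activity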
Starred values were filed as active, the others as inactive; nt = no result shown.

SMILES | Rev-erbA mod | PG9 Ab binder | NR2E3 ag-1 | NR2E3 ag-2 | NR2E3 ag conf | VP16 counter
CCOc1ccc(CCNC(=O)CCOc2cc(C)ccc2C)cc1OCC | -1 | 0 | -26 | 3 | nt | nt
COc1ccc(NC(=O)C(C)N2c3cccc4cccc(c34)S2(=O)=O)cc1OC (centres undefined) | 1 | 2 | 63 | 1 | 66 | 48
CC(C(=O)Nc1cccnc1)c1ccc([N+](=O)[O-])cc1 (centres undefined) | 2 | -2 | 5 | 2 | nt | nt
CCOC(=O)C1=C(N)OC2=C(C(=O)CCC2)C1c1ccc2c(c1)OCO2 (centres undefined) | 1 | 1 | -11 | 3 | nt | nt
CC[C@H](C)[C@@H](N)C(=O)NC[C@H]1O[C@@H](n2cnc3c(=O)[nH]c(N)nc32)[C@H](O)[C@@H]1O | 2 | 0 | 0 | nt | nt | nt
Cc1c(Cl)ccc2sc(N3CCN(C(=O)C4=COCCO4)CC3)nc12 | -4 | -1 | 79* | -4 | 90* | 55
CCC(=O)c1ccccc1OCC(=O)Nc1c(C)cccc1C | 3 | 1 | -4 | 0 | nt | nt
Cc1sc2ncn(CC(=O)NCC(=O)N(C)Cc3ccccc3)c(=O)c2c1C | -8 | -3 | 1 | -3 | nt | nt
CCCCN1C(=N)N([C@@H](CCC)CN2CCC[C@H]2CN2C(N)=NC[C@@H]2Cc2ccccc2)C[C@H]1Cc1ccccc1 | -5 | -2 | -2 | nt | nt | nt
C=CCC1(CC=C)CCCN1C(=O)c1cc(COc2ccc(C)nc2)on1 | -1 | 2 | 99* | 0 | 97* | 80*
Cc1cccc(N2C(=O)c3cccc4cccc(c34)C2=O)c1 | -2 | 2 | -61 | 1 | nt | nt
Cc1cnc(C(=O)Nc2cccc3cccnc23)cn1 | -2 | 1 | 77* | nt | -6 | -10
CC12CCC(=O)C=C1CCC1C2CCC2(C)C(c3csc(N)n3)CCC12 (centres undefined) | 4 | 0 | 75* | nt | 94* | 76*
Cc1ccc2nc(NC(=O)CN3CCN(c4ccccn4)CC3)sc2c1 | -1 | -2 | -13 | -2 | nt | nt
COc1ccc(N2CCN(c3ncnc4c3[nH]c3ccccc34)CC2)cc1 | 2 | -3 | 77* | -1 | 95* | 81*
COc1ccc(NC(=O)CN(C)C(=O)c2cn(-c3ccccc3)nc2-c2ccc(F)cc2)cc1 | -1 | 1 | -16 | 1 | nt | nt
Cn1nnnc1Sc1ncnc2scc(-c3ccccc3)c12 | 4 | 0 | 63 | 0 | -18 | 10
CC(=O)Nc1ccc(S(=O)(=O)NCCSCc2c(Cl)cccc2Cl)cc1 | -4 | 1 | 62 | 1 | 71* | 58
COc1ccc(-c2nnc(SCC(=O)Nc3cc(S(=O)(=O)N4CCCCC4)ccc3Cl)n2N)cc1 | -7 | -3 | 1 | -1 | nt | nt
COc1cc2cc(CCCOC(=O)c3ccc(F)cc3)oc(=O)c2cc1OC | 0 | -1 | 5 | 5 | nt | nt
CCn1c(Cc2ccccc2)nnc1SCc1cccc(C(=O)O)c1 | 1 | -2 | -9 | 0 | nt | nt
CN1CCN(c2cc(=O)n(C3CCCCC3)c(=O)[nH]2)CC1 | 3 | -1 | -5 | -1 | nt | nt
CCOCCCNc1ccc(-c2ccccc2)nn1 | -1 | -1 | -72 | 1 | nt | nt
CNC(=S)N/N=C/c1cc(Br)cc(Br)c1O | 0 | 0 | 89* | 4 | -16 | -24
COc1ccc(/C=C/C(=O)OCC(=O)N2CCc3ccccc32)cc1 | 0 | 0 | 20 | 0 | nt | nt
SMILES | Rev-erbA mod | PG9 Ab binder | NR2E3 ag-1 | NR2E3 ag-2 | NR2E3 ag conf | VP16 counter
COc1ccc(/C=N/Nc2cc(C)nc(-n3nc(C)cc3C)n2)cc1 | -2 | 0 | 94* | 1 | 29 | 18
COc1ccc(NS(=O)(=O)c2ccc(-c3coc(C)n3)cc2)cc1 | 4 | -1 | 43 | 0 | nt | nt
CCn1cc(CN(C)S(=O)(=O)c2ccc3ccccc3c2)c(C)n1 | 1 | 1 | 66 | 2 | 88* | 71*
Cc1cccn2c(=O)c3cc(C(=O)NCc4ccc(F)cc4)c(=N)n(CCCN4CCOCC4)c3nc12 | 3 | -4 | 2 | nt | nt | nt
CC(O)CC(C(=O)NNc1ccccc1)C(=O)NNc1ccccc1 (centres undefined) | -3 | -2 | 63 | 5 | 41 | 10
COc1cccc(N2CCN(c3nc(-c4ccccc4C)cc(=O)[nH]3)CC2)c1 | -4 | 1 | 93* | nt | 98* | 2
CCOCCc1nnc(NC(=O)c2cccc(F)c2)s1 | 1 | 2 | -53 | 0 | nt | nt
O=C(CCCN1CCC(O)(c2cccc(C(F)(F)F)c2)CC1)c1ccc(F)cc1 | 5 | -1 | 7 | 2 | nt | nt
CN(C)c1ccc(CN(C(=O)COc2ccc(F)cc2)C2CCS(=O)(=O)C2)cc1 (centres undefined) | 1 | nt | -8 | 2 | nt | nt
Cc1cc(=S)nc(-c2ccccn2)[nH]1 | -7 | -2 | 76* | 1 | -6 | -12
Cc1ccnc(NC(=S)N2CCN(c3cccc(C(F)(F)F)c3)CC2)c1 | 3 | 0 | 84* | -59 | 91* | 33
CCOc1ccc(NS(=O)(=O)c2ccc3c(c2)CCN3C(C)=O)cc1 | -8 | -1 | 9 | -1 | nt | nt
COc1ccc2oc(C(=O)OCC(=O)N3CCN(S(=O)(=O)c4ccccc4)CC3)c(C)c2c1 | 0 | -1 | 51 | -6 | 90* | 71*
Cc1sc2ncnc(N3CCN(S(=O)(=O)c4ccc(F)cc4)CC3)c2c1C | 4 | -1 | 78* | 2 | 80* | 74*
O=C(NC1CCCc2c1cnn2-c1ccc(F)cc1F)c1cccs1 (centres undefined) | -3 | nt | nt | nt | nt | nt
Cc1cc(Cn2nnc3ccccc32)c(O)c(C(C)(C)C)c1 | -2 | 0 | 80* | 2 | 19 | 35
Cc1ccc(C)c(N2CCN(C(=O)CC3Sc4ccccc4NC3=O)CC2)c1 (centres undefined) | 3 | 0 | nt | 0 | nt | nt
CC(C)(C)c1cccc(Cn2nnc3ccccc32)c1O | 3 | -2 | 62 | 1 | 55 | 66
O=C(NCc1c(F)cccc1F)c1cc(COc2c(F)cccc2F)on1 | 3 | -3 | 89* | 3 | -28 | -49
COc1ccc2oc(C(=O)OCC(=O)N3CCN(C(C)=O)CC3)c(C)c2c1 | 5 | 3 | -31 | -3 | nt | nt
CC(C)C[C@H](NC(=O)[C@@H]1Cc2c([nH]c3ccccc23)C2c3ccccc3C(=O)N21)C(=O)N1CCC[C@@H]1C(=O)O (some centres undefined) | 3 | -1 | -5 | -4 | nt | nt
O=C1C(=Cc2cccc(O)c2O)SC(=S)N1CCCN1CCOCC1 | 5 | -3 | -9 | nt | nt | nt
